# Assay results reported in ChEMBL document CHEMBL4811244, “Design and synthesis of 1H-pyrazolo[3,4-b]pyridines targeting mitogen-activated protein kinase kinase 4 (MKK4) - A promising target for liver regeneration” (Eur J Med Chem, 2021).
# Key:
# [1] = target: T1, Mitogen-activated protein kinase kinase kinase 20 (Homo sapiens, UniProt Q9NYL2); assay: Binding affinity to wild-type human partial length ZAK (M1 to L331 residues) expressed in bacterial expression system by Kinomescan method
# Method in brief: (§1)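 Dissociation constants (Kd, nM) were determined by KINOMEscan competition-binding assay, in duplicate.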
# Target sequence in this assay (Q9NYL2 whole entry, the tested form may be a part): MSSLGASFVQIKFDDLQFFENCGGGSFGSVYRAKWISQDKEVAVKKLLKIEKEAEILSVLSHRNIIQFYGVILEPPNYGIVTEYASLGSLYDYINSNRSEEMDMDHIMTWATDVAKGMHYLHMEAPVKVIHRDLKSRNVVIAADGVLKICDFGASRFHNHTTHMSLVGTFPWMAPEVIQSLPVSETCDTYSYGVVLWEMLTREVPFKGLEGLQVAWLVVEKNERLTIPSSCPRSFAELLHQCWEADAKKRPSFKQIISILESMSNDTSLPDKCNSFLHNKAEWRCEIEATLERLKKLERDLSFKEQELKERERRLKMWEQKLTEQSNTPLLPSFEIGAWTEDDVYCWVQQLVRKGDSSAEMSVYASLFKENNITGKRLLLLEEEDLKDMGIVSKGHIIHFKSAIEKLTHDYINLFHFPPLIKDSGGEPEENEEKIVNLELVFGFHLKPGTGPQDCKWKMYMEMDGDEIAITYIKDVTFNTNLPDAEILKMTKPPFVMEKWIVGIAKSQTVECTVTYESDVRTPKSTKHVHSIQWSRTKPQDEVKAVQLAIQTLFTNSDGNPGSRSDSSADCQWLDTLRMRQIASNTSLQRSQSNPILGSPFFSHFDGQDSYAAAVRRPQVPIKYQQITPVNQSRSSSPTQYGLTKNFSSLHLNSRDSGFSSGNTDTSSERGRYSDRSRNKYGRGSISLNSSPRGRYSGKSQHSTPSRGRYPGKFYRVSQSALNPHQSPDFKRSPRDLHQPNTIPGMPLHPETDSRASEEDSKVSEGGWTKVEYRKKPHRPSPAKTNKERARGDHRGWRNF
# [2] = target: T2, Dual specificity mitogen-activated protein kinase kinase 7 (Homo sapiens) (UniProt O14733); assay: Binding affinity to wild-type human full length MKK7 (M1 to R419 residues) expressed in mammalian expression system assessed as residual binding level at 100 nM by Kinomescan method relative to control
# T2 sequence (whole entry): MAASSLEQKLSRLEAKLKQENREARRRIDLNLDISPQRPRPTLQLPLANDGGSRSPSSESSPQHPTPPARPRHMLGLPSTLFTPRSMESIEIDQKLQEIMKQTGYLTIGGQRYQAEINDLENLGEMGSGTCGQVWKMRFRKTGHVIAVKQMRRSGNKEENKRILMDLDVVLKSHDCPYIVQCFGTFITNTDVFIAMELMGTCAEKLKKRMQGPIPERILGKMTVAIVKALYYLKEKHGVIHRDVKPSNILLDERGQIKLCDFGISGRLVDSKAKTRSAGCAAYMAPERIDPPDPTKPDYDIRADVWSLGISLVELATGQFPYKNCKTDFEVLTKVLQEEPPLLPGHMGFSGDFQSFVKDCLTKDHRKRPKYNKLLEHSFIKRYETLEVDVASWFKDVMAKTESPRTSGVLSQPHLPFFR
# [3] = target: Serine/threonine-protein kinase B-raf (Homo sapiens, UniProt P15056); assay: Binding affinity to wild-type human partial length BRAF (S429 to E741 residues) expressed in mammalian expression system by Kinomescan method
# Chain of Serine/threonine-protein kinase B-raf (P15056 whole entry, the tested form may be a part): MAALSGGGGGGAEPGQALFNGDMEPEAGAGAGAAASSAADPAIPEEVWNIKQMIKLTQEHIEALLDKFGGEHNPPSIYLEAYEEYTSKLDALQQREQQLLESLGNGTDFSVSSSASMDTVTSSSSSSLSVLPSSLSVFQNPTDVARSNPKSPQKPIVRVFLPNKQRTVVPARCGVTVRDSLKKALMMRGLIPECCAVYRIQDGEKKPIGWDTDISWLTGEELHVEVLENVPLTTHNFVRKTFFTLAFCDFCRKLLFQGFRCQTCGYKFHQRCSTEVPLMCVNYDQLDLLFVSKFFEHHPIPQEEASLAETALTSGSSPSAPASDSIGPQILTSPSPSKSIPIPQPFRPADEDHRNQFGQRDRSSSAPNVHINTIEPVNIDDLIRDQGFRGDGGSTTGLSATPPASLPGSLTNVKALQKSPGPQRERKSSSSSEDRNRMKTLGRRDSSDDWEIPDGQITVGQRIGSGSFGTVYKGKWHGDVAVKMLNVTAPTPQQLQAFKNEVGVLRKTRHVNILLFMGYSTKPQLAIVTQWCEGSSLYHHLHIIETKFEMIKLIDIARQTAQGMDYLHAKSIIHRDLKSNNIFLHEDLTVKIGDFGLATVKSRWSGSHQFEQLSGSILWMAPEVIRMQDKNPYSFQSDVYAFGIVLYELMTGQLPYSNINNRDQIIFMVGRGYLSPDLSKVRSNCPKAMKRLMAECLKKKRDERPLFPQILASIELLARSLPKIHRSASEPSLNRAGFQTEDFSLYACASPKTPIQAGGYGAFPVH
# [4] = target: T1, Mitogen-activated protein kinase kinase kinase 20; assay: Binding affinity to wild-type human partial length ZAK (M1 to L331 residues) expressed in bacterial expression system assessed as residual binding level at 100 nM by Kinomescan method relative to control
# Target sequence in this assay (Q9NYL2 2-800 limits assumed): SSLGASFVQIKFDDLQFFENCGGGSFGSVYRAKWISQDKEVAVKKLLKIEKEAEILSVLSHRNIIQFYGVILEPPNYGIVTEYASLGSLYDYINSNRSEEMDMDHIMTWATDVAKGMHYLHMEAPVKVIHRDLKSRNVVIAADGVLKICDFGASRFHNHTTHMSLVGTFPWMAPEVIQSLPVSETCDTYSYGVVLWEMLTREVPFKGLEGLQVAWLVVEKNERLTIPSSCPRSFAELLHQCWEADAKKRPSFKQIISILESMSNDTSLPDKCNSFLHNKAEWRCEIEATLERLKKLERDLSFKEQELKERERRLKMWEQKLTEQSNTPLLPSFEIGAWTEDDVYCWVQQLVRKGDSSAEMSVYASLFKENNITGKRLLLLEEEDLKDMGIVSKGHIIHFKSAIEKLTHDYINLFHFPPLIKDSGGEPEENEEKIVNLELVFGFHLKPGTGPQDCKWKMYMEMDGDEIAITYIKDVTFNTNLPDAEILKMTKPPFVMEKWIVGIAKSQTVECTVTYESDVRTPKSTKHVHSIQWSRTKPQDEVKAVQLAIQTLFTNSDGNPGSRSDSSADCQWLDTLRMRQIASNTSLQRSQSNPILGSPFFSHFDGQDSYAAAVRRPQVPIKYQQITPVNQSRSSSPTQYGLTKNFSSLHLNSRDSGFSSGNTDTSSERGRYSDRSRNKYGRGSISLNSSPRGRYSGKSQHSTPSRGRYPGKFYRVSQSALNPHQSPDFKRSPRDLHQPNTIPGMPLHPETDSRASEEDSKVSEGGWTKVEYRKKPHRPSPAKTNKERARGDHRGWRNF
# [5] = target: T3, Dual specificity mitogen-activated protein kinase kinase 7 (Homo sapiens, UniProt O14733); assay: Binding affinity to wild-type human full length MKK7 (M1 to R419 residues) expressed in mammalian expression system by Kinomescan method; method in brief: as §1
# T3 sequence (O14733 whole entry): T2 sequence (whole entry)
# [6] = target: Mitogen-activated protein kinase 8 (Homo sapiens, UniProt P45983); assay: Binding affinity to wild-type human full length JNK1 (M1 to Q384 residues) expressed in mammalian expression system by Kinomescan method
# Chain of Mitogen-activated protein kinase 8 (P45983 whole entry, the tested form may be a part): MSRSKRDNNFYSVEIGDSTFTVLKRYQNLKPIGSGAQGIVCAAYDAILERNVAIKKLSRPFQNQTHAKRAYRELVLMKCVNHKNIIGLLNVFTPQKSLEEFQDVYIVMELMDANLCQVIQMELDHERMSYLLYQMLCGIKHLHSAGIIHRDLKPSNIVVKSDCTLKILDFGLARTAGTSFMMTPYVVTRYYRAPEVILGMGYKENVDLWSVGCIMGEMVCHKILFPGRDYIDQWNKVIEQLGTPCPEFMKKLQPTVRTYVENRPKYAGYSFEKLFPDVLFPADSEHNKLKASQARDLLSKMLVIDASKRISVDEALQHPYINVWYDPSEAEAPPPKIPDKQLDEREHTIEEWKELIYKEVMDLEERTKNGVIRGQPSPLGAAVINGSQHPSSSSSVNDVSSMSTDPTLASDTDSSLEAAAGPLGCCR
# [7] = target: T4, Mitogen-activated protein kinase kinase kinase kinase 5 (Homo sapiens, UniProt Q9Y4K4); assay: Binding affinity to wild-type human partial length MAP4K5 (M1 to P297 residues) expressed in bacterial expression system by Kinomescan method; method in brief: as §1
# Target sequence in this assay (Q9Y4K4 whole entry, the tested form may be a part): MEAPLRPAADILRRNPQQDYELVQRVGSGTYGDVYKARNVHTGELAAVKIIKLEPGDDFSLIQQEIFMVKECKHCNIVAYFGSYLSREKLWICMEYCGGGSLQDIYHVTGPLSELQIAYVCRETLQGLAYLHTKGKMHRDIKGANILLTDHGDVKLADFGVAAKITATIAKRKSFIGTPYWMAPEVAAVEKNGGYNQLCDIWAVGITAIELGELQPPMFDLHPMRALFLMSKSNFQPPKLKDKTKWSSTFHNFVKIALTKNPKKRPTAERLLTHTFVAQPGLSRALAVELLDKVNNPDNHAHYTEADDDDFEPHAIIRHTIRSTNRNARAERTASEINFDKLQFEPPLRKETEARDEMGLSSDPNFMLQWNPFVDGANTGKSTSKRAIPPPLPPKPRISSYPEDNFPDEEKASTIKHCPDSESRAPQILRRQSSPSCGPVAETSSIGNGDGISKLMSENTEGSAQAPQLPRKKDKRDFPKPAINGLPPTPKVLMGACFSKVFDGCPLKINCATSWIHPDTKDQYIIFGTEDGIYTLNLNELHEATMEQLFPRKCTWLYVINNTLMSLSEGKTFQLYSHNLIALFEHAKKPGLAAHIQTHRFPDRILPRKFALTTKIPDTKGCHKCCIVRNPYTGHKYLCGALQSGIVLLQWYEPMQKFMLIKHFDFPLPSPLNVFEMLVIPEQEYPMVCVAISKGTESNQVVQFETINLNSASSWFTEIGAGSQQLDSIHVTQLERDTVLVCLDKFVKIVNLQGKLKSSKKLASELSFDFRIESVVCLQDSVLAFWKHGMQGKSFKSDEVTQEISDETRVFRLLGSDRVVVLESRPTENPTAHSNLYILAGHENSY
# [8] = target: T4, Mitogen-activated protein kinase kinase kinase kinase 5; assay: Binding affinity to wild-type human partial length MAP4K5 (M1 to P297 residues) expressed in bacterial expression system assessed as residual binding level at 100 nM by Kinomescan method relative to control
# Target sequence in this assay (Q9Y4K4 whole entry, looked up, the tested form may be a part): as the sequence (Q9Y4K4 whole entry, the tested form may be a part) above
structure (smiles),measurement,setting,value
Nc1ccc(-c2cnc3[nH]nc(C(=O)c4c(F)ccc(NS(=O)(=O)Cc5ccccc5)c4F)c3c2)cc1,Kd,[1],9.5 nM
same,Activity,[2],100%
same,Kd,[3],610 nM
same,Activity,[4],1.8%
same,Kd,[5],5000 nM
same,Kd,[6],140 nM
same,Kd,[7],5.8 nM
same,Activity,[8],1.4%
